Data on eleven compounds can be found in ChEMBL document CHEMBL1933043.

Data set [1] deals with Influenza A virus. The data set can be described thus: Antiviral activity against influenza A virus (A/swine/OH/511445/2007(H1N1)) Oh7 infected in MDCK cells assessed as inhibition of viral replication after 4 days by quantitative RT-PCR. It counts as functional. The following applies: (A/swine/OH/511445/2007(H1N1)) Oh7, MDCK, 96 h, read-out: ED50 (the source's name).
Data set [2] can be described thus: Therapeutic index, ratio of TD50 for MDCK cells to ED50 for influenza A virus (A/swine/OH/511445/2007(H1N1)) Oh7. It counts as cell-based. To be noted: dog, read-out: Ratio TD50/ED50. In a few lines:
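MDCK cells infected with swine influenza A/swine/OH/511445/2007 (H1N1, Oh7) and incubated with compound at 0.1–150 μM plus trypsin (10 μg/mL) for up to 4 days. Cytopathic effect was scored, and replication was confirmed by immunofluorescence and Western blot against viral nucleoprotein or whole virus. ED50 is the dose giving 50% virus reduction, and TD50 the dose giving 50% cell death. TI is TD50/ED50.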

A short description of data set [3]: Cytotoxicity against MDCK cells after 4 days. The following applies: dog, read-out: TD50. It counts as cell-based, Canis lupus familiaris. Put shortly: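 MDCK cells exposed to compounds at 0.1–150 μM with trypsin (10 μg/mL) for up to 4 days. Cells were inspected microscopically. TD50 was taken as the dose causing 50% cell death.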

As for `NCCCOc1cc(-c2oc3cc(O)cc(O)c3c(=O)c2O)ccc1O`, in data set [1], the EC50 is more than 50 µM.

For the compound `O=C(Oc1c(-c2ccc(O)c(O)c2)oc2cc(O)cc(O)c2c1=O)c1cc(O)c(O)c(O)c1`, the selectivity ratio in data set [2] is 9.9. Further, the CC50 at 96 h in data set [3] was 90.2 µM. Further, in data set [1], the EC50 was determined as 9.1 µM.

In the case of `Nc1cc(C(=O)Oc2c(-c3ccc(O)c(O)c3)oc3cc(O)cc(O)c3c2=O)ccc1O`, the selectivity ratio in data set [2] amounted to 2.7. In addition, in data set [3], the CC50 at 96 h was 60.1 µM. Moreover, in data set [1], the EC50 turned out to be 22.6 µM.

Regarding `CCCOc1cc(O)cc2oc(-c3ccc(O)c(O)c3)c(O)c(=O)c12`, the EC50 in data set [1] was more than 50 µM.

On to `O=c1c(O[C@@H]2O[C@H](CO)[C@@H](O)[C@H](O)[C@H]2O)c(-c2ccc(O)c(O)c2)oc2cc(O)cc(O)c12` [ISOQUERCETIN], for which the selectivity ratio in data set [2] is 37.6. The CC50 at 96 h in data set [3] is 45.1 µM. The EC50 in data set [1] was 1.2 µM.

On to `O=C(Oc1cc(-c2oc3cc(O)cc(O)c3c(=O)c2O)ccc1O)c1cc(O)c(O)c(O)c1`, for which the EC50 in data set [1] is more than 50 µM.

Take `O=c1c(OCc2ccccc2)c(-c2ccc(OCc3ccccc3)c(OCc3ccccc3)c2)oc2cc(OCc3ccccc3)cc(O)c12`: in data set [1], the EC50 was more than 50 µM.

For the compound `O=c1c(O)c(-c2ccc(O)c(O)c2)oc2cc(O)cc(O)c12` [QUERCETIN], the selectivity ratio in data set [2] was 1.7. Also, the CC50 at 96 h in data set [3] was 83.4 µM. Also, the EC50 in data set [1] amounted to 48.2 µM.

For the compound `Nc1ccc(C(=O)Oc2c(-c3ccc(O)c(O)c3)oc3cc(O)cc(O)c3c2=O)cc1O`, the selectivity ratio in data set [2] worked out at 2.3. In addition, the CC50 at 96 h in data set [3] turned out to be 54.8 µM. Also, the EC50 in data set [1] was found to be 24.1 µM.

For `O=C(Oc1c(-c2ccc(O)c(O)c2)oc2cc(O)cc(O)c2c1=O)c1cc(O)ccc1O`, the selectivity ratio in data set [2] amounted to 2.3. In addition, in data set [3], the CC50 at 96 h stood at 45.2 µM. Moreover, in data set [1], the EC50 amounted to 19.4 µM.

With `O=C(O[C@@H]1Cc2c(O)cc(O)cc2O[C@@H]1c1cc(O)c(O)c(O)c1)c1cc(O)c(O)c(O)c1` [EPIGALOCATECHIN GALLATE], the selectivity ratio in data set [2] was 5.5. Moreover, the CC50 at 96 h in data set [3] was 45.5 µM. Further, the EC50 in data set [1] was 8.3 µM.
